Measured values as given in publication PMC3149845 (The Journal of neuroscience : the official journal of the …, 2011).
Peptide text beside a SMILES is read from it.

Key:
[1] = target: smTas1R2:T40S/L66V/S67I/E142D+smTas1R3 (Saimiri sciureus, UniProt A3QP08, E142D/L66V/S67I/T40S); assay: Ca2+ mobilization, mutated squirrel monkey receptor; assay type: cell-based, squirrel monkey (Saimiri sciureus); details: aspartame 10mM, neotame 1mM, sucralose 2 mM; compared with smTas1R2/smTas1R3
[2] = target: hTas1R2:S40T/I67S+hTas1R3 (Homo sapiens, UniProt Q8TE23, I67S/S40T); assay: Ca2+ mobilization, mutated human receptor; assay type: cell-based; details: aspartame 10mM, neotame 1mM, sucralose 2 mM; compared with hTas1R2/hTas1R3
Sequence of hTas1R2:S40T/I67S+hTas1R3 (Q8TE23 20-839 S40T/I67S, one chain of several): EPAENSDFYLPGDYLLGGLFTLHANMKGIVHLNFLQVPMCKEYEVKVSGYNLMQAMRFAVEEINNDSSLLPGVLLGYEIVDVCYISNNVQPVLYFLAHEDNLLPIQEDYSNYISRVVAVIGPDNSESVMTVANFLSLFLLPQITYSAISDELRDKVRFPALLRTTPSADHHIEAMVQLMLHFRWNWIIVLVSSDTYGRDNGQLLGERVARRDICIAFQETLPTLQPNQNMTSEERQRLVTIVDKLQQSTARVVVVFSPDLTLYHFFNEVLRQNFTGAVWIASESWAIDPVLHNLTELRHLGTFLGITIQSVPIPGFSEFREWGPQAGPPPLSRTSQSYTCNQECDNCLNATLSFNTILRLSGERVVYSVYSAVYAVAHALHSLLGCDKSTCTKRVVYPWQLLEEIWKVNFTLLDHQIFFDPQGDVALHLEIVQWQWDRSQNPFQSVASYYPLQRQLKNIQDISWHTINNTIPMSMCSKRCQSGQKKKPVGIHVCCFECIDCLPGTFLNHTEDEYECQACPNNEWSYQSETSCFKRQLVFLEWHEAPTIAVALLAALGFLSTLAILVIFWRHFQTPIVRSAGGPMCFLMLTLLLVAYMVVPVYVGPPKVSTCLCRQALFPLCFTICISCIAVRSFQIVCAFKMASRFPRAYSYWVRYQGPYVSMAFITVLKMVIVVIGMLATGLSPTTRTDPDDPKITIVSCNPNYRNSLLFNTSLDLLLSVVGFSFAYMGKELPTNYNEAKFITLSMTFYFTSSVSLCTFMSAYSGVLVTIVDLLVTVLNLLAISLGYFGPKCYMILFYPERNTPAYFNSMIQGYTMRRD
How it was run: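 Mutant hTas1R2 with hTas1R3 and Gα16-gust44 in HEK293E cells (50,000/well, 0.06 μg each plasmid per well); 44 h post-transfection, loaded with 3 μM Fluo-4 AM in HBSS/20 mM HEPES for 1 h. Fluorescence (ex 488/em 525 nm) recorded every 2 s, tastant at 30 s, 150 s further. ΔF/F normalized to the hTas1R2/hTas1R3 sucralose (2 mm) maximum; three independent experiments; one-way ANOVA with Tukey test.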

[3] = system: All the human and squirrel monkey mutants; assay: Ca2+ mobilization, control response of all mutants; assay type: cell-based; details: sucralose 2 mM
How it was run: (§1)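 HEK293E cells grown at 37°C in Opti-MEM with 5% FBS and seeded at 50,000/well. Cells co-lipofected with Tas1R plasmids and Gα16-gust44 (0.06 μg each per well); medium changed at 20 h, assayed 24 h later. Cells loaded 1 h with Fluo-4 AM in HEPES-buffered HBSS. Tastant added at 30 s; fluorescence (ex 488/em 525 nm) read every 2 s for 150 s more. ΔF/F normalised to human receptor maximal sucralose response; mean ± SEM, three independent experiments.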

smTas1R2/hTas1R3 = target: T1, smTas1R2/hTas1R3 (Saimiri sciureus, UniProt A3QP08); assay: Ca2+ mobilization, mismatched receptor; assay type: cell-based, human/squirrel monkey; details: aspartame 10mM, neotame 1mM, sucralose 2 mM, D-tryptophan 5mM, sucrose 150mM
T1 sequence (A3QP08 20-834): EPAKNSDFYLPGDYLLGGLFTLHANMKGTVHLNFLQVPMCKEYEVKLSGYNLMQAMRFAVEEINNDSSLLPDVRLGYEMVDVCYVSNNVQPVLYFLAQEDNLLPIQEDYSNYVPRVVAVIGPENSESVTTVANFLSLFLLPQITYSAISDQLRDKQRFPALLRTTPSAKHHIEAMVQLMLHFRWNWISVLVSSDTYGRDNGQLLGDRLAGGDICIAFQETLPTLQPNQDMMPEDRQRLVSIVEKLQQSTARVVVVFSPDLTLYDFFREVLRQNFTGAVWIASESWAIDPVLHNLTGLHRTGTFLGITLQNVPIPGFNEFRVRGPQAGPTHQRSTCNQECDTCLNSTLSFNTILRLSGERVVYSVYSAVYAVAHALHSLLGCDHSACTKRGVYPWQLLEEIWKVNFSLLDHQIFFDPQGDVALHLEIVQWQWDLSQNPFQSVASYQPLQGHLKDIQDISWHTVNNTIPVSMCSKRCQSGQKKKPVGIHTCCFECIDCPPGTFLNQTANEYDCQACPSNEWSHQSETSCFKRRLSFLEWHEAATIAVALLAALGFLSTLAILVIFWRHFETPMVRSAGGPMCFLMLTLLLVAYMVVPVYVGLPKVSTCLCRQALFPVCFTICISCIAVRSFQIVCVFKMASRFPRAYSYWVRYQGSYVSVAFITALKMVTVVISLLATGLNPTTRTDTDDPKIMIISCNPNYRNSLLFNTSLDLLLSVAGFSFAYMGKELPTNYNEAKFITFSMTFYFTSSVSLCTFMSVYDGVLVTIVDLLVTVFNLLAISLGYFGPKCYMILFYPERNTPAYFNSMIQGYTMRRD
T1 sequence (Q7RTX0 21-852 partner): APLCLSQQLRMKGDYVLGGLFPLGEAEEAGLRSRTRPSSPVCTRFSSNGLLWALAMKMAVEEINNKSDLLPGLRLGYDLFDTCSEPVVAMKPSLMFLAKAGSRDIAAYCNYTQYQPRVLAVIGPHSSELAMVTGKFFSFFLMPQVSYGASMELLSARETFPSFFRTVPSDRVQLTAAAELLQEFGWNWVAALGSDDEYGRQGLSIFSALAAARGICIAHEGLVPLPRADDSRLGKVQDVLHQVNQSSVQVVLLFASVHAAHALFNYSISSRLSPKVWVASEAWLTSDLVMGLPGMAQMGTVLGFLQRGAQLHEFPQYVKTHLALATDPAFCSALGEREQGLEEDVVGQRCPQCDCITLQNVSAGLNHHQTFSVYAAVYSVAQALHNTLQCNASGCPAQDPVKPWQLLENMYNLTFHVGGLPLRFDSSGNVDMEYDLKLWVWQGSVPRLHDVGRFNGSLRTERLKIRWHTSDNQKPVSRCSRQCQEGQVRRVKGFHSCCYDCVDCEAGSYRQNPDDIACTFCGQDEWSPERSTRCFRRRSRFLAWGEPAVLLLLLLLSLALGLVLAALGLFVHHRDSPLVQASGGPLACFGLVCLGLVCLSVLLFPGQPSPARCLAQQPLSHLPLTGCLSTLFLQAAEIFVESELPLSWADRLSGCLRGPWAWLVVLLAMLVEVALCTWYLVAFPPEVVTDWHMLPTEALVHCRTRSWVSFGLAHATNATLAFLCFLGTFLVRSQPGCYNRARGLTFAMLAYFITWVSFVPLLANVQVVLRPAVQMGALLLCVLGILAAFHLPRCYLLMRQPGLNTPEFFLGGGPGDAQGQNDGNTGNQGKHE
How it was run: as §1

Sequence of smTas1R2:T40S/L66V/S67I/E142D+smTas1R3 (A3QP08 20-834 T40S/L66V/S67I/E142D): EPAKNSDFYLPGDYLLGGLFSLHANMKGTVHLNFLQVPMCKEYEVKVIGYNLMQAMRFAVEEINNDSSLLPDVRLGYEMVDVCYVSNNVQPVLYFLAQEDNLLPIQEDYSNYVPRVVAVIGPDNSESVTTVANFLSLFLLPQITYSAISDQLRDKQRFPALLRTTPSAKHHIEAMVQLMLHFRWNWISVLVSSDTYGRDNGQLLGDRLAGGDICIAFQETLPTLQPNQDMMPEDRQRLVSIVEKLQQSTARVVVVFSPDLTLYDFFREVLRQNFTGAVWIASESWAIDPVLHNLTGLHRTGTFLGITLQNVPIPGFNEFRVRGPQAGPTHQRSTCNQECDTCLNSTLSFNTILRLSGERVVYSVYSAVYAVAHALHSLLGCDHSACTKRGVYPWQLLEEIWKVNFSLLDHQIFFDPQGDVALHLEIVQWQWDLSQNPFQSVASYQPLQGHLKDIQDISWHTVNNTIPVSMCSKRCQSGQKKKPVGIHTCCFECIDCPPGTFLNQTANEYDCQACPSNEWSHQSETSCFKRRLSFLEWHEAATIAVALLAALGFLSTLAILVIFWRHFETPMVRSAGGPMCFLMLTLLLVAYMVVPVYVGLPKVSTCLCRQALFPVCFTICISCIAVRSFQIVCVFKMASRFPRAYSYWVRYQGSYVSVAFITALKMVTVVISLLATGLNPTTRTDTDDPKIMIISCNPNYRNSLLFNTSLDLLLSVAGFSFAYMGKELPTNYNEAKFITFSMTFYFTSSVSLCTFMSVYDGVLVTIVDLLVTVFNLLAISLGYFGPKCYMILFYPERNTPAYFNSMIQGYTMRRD

| Compound | calcium response to sweetener [1] | calcium response to sweetener [2] | calcium response to the control sweetener [3] | calcium response to sweetener (smTas1R2/hTas1R3) |
| --- | --- | --- | --- | --- |
| COC(=O)[C@H](Cc1ccccc1)NC(=O)[C@@H](N)CC(=O)O [aspartame, L-α-aspartly-L-phenylalanine methyl ester] (H-Asp-Phe-OMe) | significant responses | greater than multiple mutants that contained the D142E mutant | – | – |
| COC(=O)[C@H](Cc1ccccc1)NC(=O)[C@H](CC(=O)O)NCCC(C)(C)C [neotame] | significant responses | – | – | – |
| OC[C@H]1O[C@H](O[C@]2(CCl)O[C@H](CCl)[C@@H](O)[C@@H]2O)[C@H](O)[C@@H](O)[C@H]1Cl [sucralose] | – | – | significant level of response | remained intact or reduced |
